Common to all, as to assay type: functional, Mus musculus
A short description of assay [1]: Average weight change of mice was determined on day 6 after intraperitoneal injection on day 1 at a dose of 256 mg/kg following intraperitoneal implant of P388 leukemia cells in CDF1 mice. An outline of the steps:
(§1)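 Female CDF₁ mice (16–20 g), six per dose, implanted ip with 10⁶ P388 cells kept as ascites in DBA/2 mice. Single ip dose of freshly prepared aqueous solution 1 day post-implant. Body weight change averaged per dose group, read on day 6, in grams.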

The subject of assay [2] is P388. As to the kind of experiment: Antitumor activity was determined after intraperitoneal injection on day 1 at a dose of 256 mg/kg following intraperitoneal implant of P388 leukemia cells in CDF1 mice. In short, it runs like this:
(§2)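 P388 leukemia carried as ascites in DBA/2 mice; 10⁶ cells implanted ip into female CDF₁ mice (16–20 g), six per dose, 10 as untreated leukemia controls. Single ip dose of freshly prepared aqueous solution 1 day after implant. Daily observation for 30 days; activity taken as median survival time, treated vs untreated groups (% T/C).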

The subject of assay [3] is P388. As to the kind of experiment: Average weight change of mice was determined on day 6 after intraperitoneal injection on day 1 at a dose of 200 mg/kg following intraperitoneal implant of P388 leukemia cells in CDF1 mice. An outline of the steps:
as §1

For assay [4], the system named is P388. As to the kind of experiment: Average weight change of mice was determined on day 6 after intraperitoneal injection on day 1 at a dose of 100 mg/kg following intraperitoneal implant of P388 leukemia cells in CDF1 mice. An outline of the steps:
as §1

Assay [5] has as its system P388. The experiment in a line: Antitumor activity was determined after intraperitoneal injection on day 1 at a dose of 100 mg/kg following intraperitoneal implant of P388 leukemia cells in CDF1 mice. An outline of the steps: as §2
For assay [6], the system named is P388. The experiment in a line: Antitumor activity was determined after intraperitoneal injection on day 1 at a dose of 200 mg/kg following intraperitoneal implant of P388 leukemia cells in CDF1 mice. An outline of the steps:
as §2

The test system of assay [7] is P388. As to the kind of experiment: Average weight change of mice was determined on day 6 after intraperitoneal injection on day 1 at a dose of 128 mg/kg following intraperitoneal implant of P388 leukemia cells in CDF1 mice. An outline of the steps:
as §1

The subject of assay [8] is P388. The experiment in a line: Antitumor activity was determined after intraperitoneal injection on day 1 at a dose of 64 mg/kg following intraperitoneal implant of P388 leukemia cells in CDF1 mice. In short, it runs like this:
as §2

For assay [9], the system named is P388. As to the kind of experiment: Antitumor activity which was determined after intraperitoneal injection on day 1 at a dose of 32 mg/kg following intraperitoneal implant of P388 leukemia cells in CDF1 mice. In short, it runs like this:
as §2

Assay [10] concerns P388. The experiment in a line: Antitumor activity was determined after intraperitoneal injection on day 1 at a dose of 128 mg/kg following intraperitoneal implant of P388 leukemia cells in CDF1 mice. An outline of the steps:
as §2

Assay [11] has as its system P388. As to the kind of experiment: Average weight change of mice was determined on day 6 after intraperitoneal injection on day 1 at a dose of 32 mg/kg following intraperitoneal implant of P388 leukemia cells in CDF1 mice. In short, it runs like this: as §1
The test system of assay [12] is P388. The experiment in a line: Average weight change of mice was determined on day 6 after intraperitoneal injection on day 1 at a dose of 64 mg/kg following intraperitoneal implant of P388 leukemia cells in CDF1 mice. An outline of the steps:
as §1

The subject of assay [13] is P388. As to the kind of experiment: Antitumor activity was determined after intraperitoneal injection on day 1 at a dose of 400 mg/kg following intraperitoneal implant of P388 leukemia cells in CDF1 mice. An outline of the steps:
as §2

For assay [14], the system named is P388. The experiment in a line: Average weight change of mice was determined on day 6 after intraperitoneal injection on day 1 at a dose of 50 mg/kg following intraperitoneal implant of P388 leukemia cells in CDF1 mice. In short, it runs like this:
as §1

The test system of assay [15] is P388. As to the kind of experiment: Antitumor activity was determined after intraperitoneal injection on day 1 at a dose of 50 mg/kg following intraperitoneal implant of P388 leukemia cells in CDF1 mice. An outline of the steps:
as §2

Assay [16] relates to P388. As to the kind of experiment: Average weight change of mice was determined on day 6 after intraperitoneal injection on day 1 at a dose of 400 mg/kg following intraperitoneal implant of P388 leukemia cells in CDF1 mice. An outline of the steps:
as §1

By T/C is commonly meant the result in the treated group divided by that in the control group, in per cent. Compound `CC(=O)O[C@H]1C[C@H](n2cc(C)c(=O)[nH]c2=O)O[C@@H]1COC(=O)NP(=O)(N1CC1(C)C)N1CC1(C)C` (stereo not given in full) showed an AWC in [1] of -1.3 g. This compound gave a T/C in the assay with P388 [2] of 113%.

On to `CC(=O)OC[C@H]1O[C@@H](n2cc(C)c(=O)[nH]c2=O)C[C@@H]1OC(=O)NP(=O)(N1CC1(C)C)N1CC1(C)C` (stereo not given in full), for which the AWC in [1] was -0.5 g. Besides, the T/C in the assay with P388 [2] is recorded as 125%.

For `CCOP(=O)(N1CC1(C)C)N1CC1(C)C` (stereo not given), the AWC is given as -5.2 g in the assay on P388 [3] and -2.6 g in the assay on P388 [4]. Further, the figures for the T/C in the assay on P388 [5] and in the assay with P388 [6] were 289% and 433%, respectively.

In the case of `Cc1cn(C2CC(O)C(CNP(=O)(N3CC3(C)C)N3CC3(C)C)O2)c(=O)[nH]c1=O` (stereo not given), the AWC is -0.8 g in the assay on P388 [7], -0.7 g in [1], -0.7 g in the assay with P388 [11] and -0.4 g in the assay on P388 [12]. In addition, the T/C turned out to be 150% in the assay with P388 [8], 156% in the assay with P388 [2], 131% in the assay with P388 [9] and 150% with P388 [10].

For `CCOC(=O)NP(=O)(N1CC1(C)C)N1CC1(C)C` (stereo not given) [METUREDEPA], the AWC is recorded as -0.2 g in the assay with P388 [3], -0.4 g with P388 [4], -0.7 g in the assay on P388 [14] and -1.3 g in the assay with P388 [16]. The T/C is 244% in the assay with P388 [13], 163% with P388 [15], 181% in the assay with P388 [5] and 231% in the assay with P388 [6].

Consider `CC1(C)CN1P(=O)(Nc1ccccc1)N1CC1(C)C` (stereo not given) [PHOSPHINIC ANILIDE DERIVATE], for which the AWC in the assay on P388 [7] was -0.7 g; in assay [1], -0.8 g; with P388 [12] it was -1.3 g. The T/C is listed as 144% with P388 [8], 169% in the assay with P388 [2] and 138% in the assay on P388 [10].

(Values after ChEMBL document CHEMBL1124917 (1990).)
